Screening data (PubChem BioAssay)
SENP1 FRET inh: inhibitors of human SENP1 SUMO protease catalytic domain. Q9P0U3. recombinant SENP1 catalytic domain, CyPet-SUMO1-YPet FRET cleavage. inhibition, % at 10 µM. 360,000 compounds, 0.21% hits. AID 624204;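 active = inhibition at least 30% at 10 µM, raw YFP signal under a set limit, fluorescence ratio 0.5 to 1.5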;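 also: 0% = enzyme with DMSO and 100% = no enzyme wells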
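Test system: hSENP1 catalytic domain, recombinant; Amount: 20 pM final SENP1 enzyme; Medium: Tris pH 8 buffer plus EDTA, NaCl, BME, BSA, NP40, catalase; Schedule: 50 min enzyme reaction, room temperature, light-protected; Technique: FRET fluorescence in CFP and YFP emission channels; Controls: no-enzyme wells low, DMSO-plus-enzyme wells high control.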
CTSL1 counter-1: counter-screen for PFM18AAP inhibitors: inhibitors of F. hepatica cathepsin L1; AID 1906; inhibition, % at 5.96 µM; 300,000 compounds, 0.49% hits; recombinant F. hepatica cathepsin L1, Z-Leu-Arg-MCA fluorescence;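 active = inhibition above the mean of all tested compounds plus 3 SD, set per screening campaign, cut at about 17% in these data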;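 also: 0% = plate median of test compound wells and 100% = 1 µM Z-Phe-Ala-diazomethylketone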
FXN GAA850 act: frataxin GAA850 promoter activation; HEK293 lucGAA850 FXN promoter luciferase reporter, 24 h; percent of 10 µM SAHA response; 360,000 compounds, 0.56% hits; AID 540364; activation, % at 6 µM;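 active = activation above the average of all compounds screened plus 3 SD, cutoff fixed separately per campaign, cut at about 7.5% in these data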;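 also: 0% = DMSO wells and 100% = 10 µM SAHA wells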
AHR activator: human AHR activation. P35869. AHR-responsive luciferase reporter cells, luminescence. activation, % at 5 µM. 320,000 compounds, 2.5% hits; in the data active = activation above about 47%;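 also: 0% = vehicle wells and 100% = reference agonist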
Target sequence (P35869 whole entry, looked up): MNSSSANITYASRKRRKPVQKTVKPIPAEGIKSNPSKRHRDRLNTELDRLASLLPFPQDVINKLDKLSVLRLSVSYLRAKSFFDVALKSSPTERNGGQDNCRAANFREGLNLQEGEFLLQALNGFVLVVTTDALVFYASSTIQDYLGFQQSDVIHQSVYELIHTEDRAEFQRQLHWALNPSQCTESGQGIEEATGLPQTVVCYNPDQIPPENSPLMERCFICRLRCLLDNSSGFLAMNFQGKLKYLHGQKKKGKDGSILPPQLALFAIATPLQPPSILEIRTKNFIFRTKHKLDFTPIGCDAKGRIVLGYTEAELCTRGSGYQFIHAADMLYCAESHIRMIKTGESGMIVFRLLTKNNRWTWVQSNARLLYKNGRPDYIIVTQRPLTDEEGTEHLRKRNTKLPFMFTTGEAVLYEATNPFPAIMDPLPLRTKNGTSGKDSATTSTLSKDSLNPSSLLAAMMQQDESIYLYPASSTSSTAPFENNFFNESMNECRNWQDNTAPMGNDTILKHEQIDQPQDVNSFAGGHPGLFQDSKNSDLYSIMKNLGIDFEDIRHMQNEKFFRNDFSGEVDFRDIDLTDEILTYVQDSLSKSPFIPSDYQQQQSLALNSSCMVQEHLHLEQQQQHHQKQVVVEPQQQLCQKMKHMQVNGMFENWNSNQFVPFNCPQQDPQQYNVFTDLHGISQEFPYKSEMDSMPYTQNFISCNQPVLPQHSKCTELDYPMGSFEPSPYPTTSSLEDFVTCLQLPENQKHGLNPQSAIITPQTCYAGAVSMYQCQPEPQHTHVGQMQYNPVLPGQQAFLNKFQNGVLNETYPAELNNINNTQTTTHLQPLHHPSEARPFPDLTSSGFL
PfM18AAP inh-1: blocks P. falciparum M18 aspartyl aminopeptidase | recombinant PfM18AAP, H-Glu-NHMec fluorogenic cleavage | inhibition, % at 7.35 µM | 290,000 compounds, 1.2% hits | AID 1822;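 active = inhibition above the campaign mean inhibition over all tested compounds plus 3 SD, cut at about 28% in these data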;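 also: 0% = plate median of test compound wells and 100% = 2 mM ZnCl2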
HDAC3 inhib: blocks human histone deacetylase 3. O15379. recombinant HDAC3, fluorogenic peptide/trypsin coupled, fluorescence. inhibition, % at 8.3 µM. 320,000 compounds, 0.15% hits; in the data active = inhibition above about 26%, passing the limit was not always enough; inconclusive = no clear call, values can overlap the other calls
PfM18AAP inh-2: PfM18AAP inhibition, confirmation | shares compounds with PfM18AAP inh-1 | recombinant PfM18AAP, H-Glu-NHMec fluorogenic cleavage | inhibition, % at 7.35 µM | 2,400 compounds, 28% hits;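 active = mean inhibition over replicate wells above the hit cutoff set for the earlier primary screen, cut at about 29% in these data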;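 also: 0% = median of test compound wells and 100% = 2 mM ZnCl2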
CTSL1 counter-2: counter-screen for PFM18AAP inhibitors: confirmation of human cathepsin L inhibitors | 2,400 tested, under 10 active | purified cathepsin L1, Z-Leu-Arg-MCA fluorescence | AID 2178 | shares compounds with PfM18AAP inh-1 | inhibition, % at 5.96 µM;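 active = average inhibition across replicates above the hit cutoff set in the earlier primary screen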;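 also: 0% = median of test compound wells and 100% = Z-Phe-Ala-diazomethylketone 1 µM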
Active calls of the source: *; ? = inconclusive; nt = no result shown. Hits are enriched below; roughly 4.2% of the tested compounds scored in any of these assays.

SMILES | SENP1 FRET inh | CTSL1 counter-1 | FXN GAA850 act | AHR activator | PfM18AAP inh-1 | HDAC3 inhib | PfM18AAP inh-2 | CTSL1 counter-2
COc1ccc(/C=N/Nc2nonc2N)cc1 | 3.4 | 3.5 | 4.2 | 8.8 | 32.4* | -4.2 | -30.2 | -2.3
O=C(NCCN1CCCCC1)c1cc(COc2c(F)cccc2F)on1 | -5.3 | -6.7 | 1.8 | 0.7 | 10.9 | -4.5 | nt | nt
O=C(NCCc1c[nH]c2ccccc12)c1cnccn1 | -0.9 | -2.8 | 1.2 | 21.1 | -11.6 | -4.7 | nt | nt
COc1cc([N+](=O)[O-])ccc1NC(=O)NNC(=O)c1sccc1C | 3.3 | 4.0 | -0.8 | 6.0 | 52.7* | 0.6 | 44.6* | -1.9
Nc1ccc([N+](=O)[O-])cc1C(=O)NNC(=O)c1ccco1 | 3.2 | 4.1 | 2.4 | 2.0 | 32.6* | 9.3 | 13.9 | 2.9
CN(C)c1cccc(CNC(=O)c2csc([C@H]3C[C@H](O)[C@@H](CO)O3)n2)c1 | -0.8 | nt | -0.6 | nt | nt | nt | nt | nt
O=C(CSc1ncn[nH]1)N1N=C(c2ccc(Cl)cc2)CC1c1ccco1 (centres undefined) | -2.9 | 3.5 | -1.9 | -1.6 | 41.9* | 0.6 | -7.5 | -0.8
COc1ccc(N2CCN(C(=O)c3cccc(S(=O)(=O)N4CCc5ccccc54)c3)CC2)cc1 | 0.6 | nt | -2.0 | 2.6 | nt | 0.0 | nt | nt
Nc1ncnc2c1ncn2C1C=C(CO)C(O)C1O (centres undefined) | 5.1 | nt | -8.0 | nt | nt | nt | nt | nt
CCN(C[C@H]1N[C@@](C)(C(=O)OC)[C@H]2C(=O)N(C)C(=O)[C@@H]12)C(=O)Nc1ccccc1 | 0.6 | nt | -0.5 | 0.6 | nt | -3.8 | nt | nt
CC/C(Cc1ccccc1)=N\NC(=O)c1cc([N+](=O)[O-])cc([N+](=O)[O-])c1 | 1.5 | 2.4 | 0.3 | 4.3 | 41.3* | 8.2 | 10.9 | 2.3
O=C(O)Cn1cnc2c(=S)nc[nH]c21 | -1.7 | 4.2 | -1.0 | -0.3 | 57.3* | 10.1 | -4.2 | 3.0
O=C(NC(=S)Nn1cnnc1)c1ccccc1Br | 3.1 | 3.1 | -0.6 | 0.6 | 79.3* | 3.7 | 78.2* | -5.5
COc1cc(C(c2c(C)[nH][nH]c2=O)c2c(C)[nH][nH]c2=O)cc(OC)c1OC | 1.4 | -10.1 | 0.3 | 3.9 | 34.9* | 2.5 | 5.8 | -1.5
CSCCC(N=C(NS(=O)(=O)c1ccccc1)c1ccccc1)C(=O)O (centres undefined) | -0.9 | 1.4 | -1.9 | -1.3 | 1.8 | nt | nt | nt
OCC(O)/C=N/Nc1nc2ccccc2s1 (centres undefined) | -4.1 | -0.4 | 1.7 | 27.6 | 33.0* | 2.6 | 2.8 | -1.6
COc1ccc(OCc2nc(N)nc(Nc3ccccc3)n2)cc1 | 0.6 | 0.9 | 0.6 | 46.5 | 4.1 | 7.0 | nt | nt
CCCc1cc(=O)[nH]c(SCC(=O)c2c[nH]c3ccccc23)n1 | 7.0 | -0.5 | 2.4 | 24.4 | -17.6 | 1.6 | nt | nt
COc1ccc(NC(=O)CSc2nc(N)c3cc4c(nc3n2)CCCC4)cc1 | -10.9 | -2.6 | 5.6 | 13.7 | -8.5 | 12.3 | nt | nt
COc1ccc(CC(=O)NCC2(N3CCCCC3)CCCCC2)cc1 | -3.4 | 29.2* | 2.9 | 2.1 | 2.5 | 0.0 | nt | nt
COc1ccc(OC)c(C2CC(=O)N3CN(c4ccc(C)c(Cl)c4)CSC3=C2C#N)c1 (centres undefined) | -24.4 | 2.2 | -0.4 | 3.2 | 17.9 | 10.9 | nt | nt
C1=C\CCC2(OCCO2)C2(CC/1)OCCO2 | 2.4 | nt | 1.2 | nt | nt | nt | nt | nt
NNc1nc(-c2ccccc2Cl)c2cc(Br)ccc2n1 | -9.5 | 6.2 | 1.2 | 8.2 | 32.1* | -5.1 | -15.0 | 8.0
Cc1ccc(C)c(NC(=S)N2CCN(c3cccc(C(F)(F)F)c3)CC2)c1 | 1.5 | -4.1 | -3.1 | -1.9 | -5.1 | -8.6 | nt | nt
O=C(Cn1cncn1)c1ccccc1Br | 3.0 | 4.6 | -0.8 | 0.1 | 38.8* | -0.5 | 14.6 | -2.2
SMILES | SENP1 FRET inh | CTSL1 counter-1 | FXN GAA850 act | AHR activator | PfM18AAP inh-1 | HDAC3 inhib | PfM18AAP inh-2 | CTSL1 counter-2
CCN(CCCNC(=O)Cn1ncc2c([nH]c3ccc(C)cc32)c1=O)c1ccccc1 | 1.4 | -1.9 | -1.2 | 2.9 | -6.5 | -4.1 | nt | nt
COc1cc(C2C(C#N)=C(N)OC3=C2C(=O)CCC3)cc2c1OCO2 (centres undefined) | 0.9 | -3.7 | 2.6 | 4.6 | 34.2* | -0.8 | -41.7 | -3.9
COc1ccc(C(=O)Nn2cnnc2)c(OC)c1 | 0.5 | -1.1 | -1.3 | 1.8 | 33.6* | -8.0 | 6.8 | 0.9
CCCc1nnc(NC(=O)c2cccc(OC)c2)s1 | 1.7 | 5.0 | 6.0 | 4.8 | -6.5 | 1.6 | nt | nt
CSc1ncccc1C(=O)NNc1cc(Cl)ccc1Cl | -1.6 | -6.0 | 1.4 | 9.1 | 32.9* | ? | -1.2 | 0.2
Cc1c(C(=O)OCCOC(C)C)[nH]c2c1C(=O)CC(c1ccco1)C2 (centres undefined) | -6.9 | 3.2 | -0.1 | 41.1 | -12.0 | 5.6 | nt | nt
CC(C)Cn1c2ccccc2c2cc(C(=O)O)ccc21 | -3.1 | 0.1 | -2.6 | -0.3 | 55.0* | -5.8 | -42.6 | 1.0
COc1ccc(S(=O)(=O)Nc2ccc(O)c(Sc3ncn[nH]3)c2)cc1 | 4.9 | -2.9 | -0.2 | 2.3 | 53.9* | 0.8 | 40.5* | 1.8
CC(=O)Oc1ccc2occ(/C=N/c3cc(=O)[nH]c(=S)[nH]3)c(=O)c2c1 | -0.1 | -1.4 | 0.0 | 4.5 | 34.9* | 2.0 | 11.4 | -7.5
CCc1nc2ccc(C(=O)N3CCN(c4ccccc4F)CC3)cc2nc1CC | 1.7 | -0.9 | -0.9 | 0.6 | -1.5 | -1.3 | nt | nt
COc1cccc(Nc2nc(-c3ccc(O)cc3)cs2)c1 | -2.9 | -2.9 | -2.3 | 53.8* | 43.1* | 10.6 | 33.7* | -1.2
COC(=O)c1ccc2nc(-c3cccc(Cl)c3)c(Cc3ccccc3OC)n2c1 | -5.4 | nt | nt | nt | nt | nt | nt | nt
Cc1ccc(C(=O)Nn2c(O)c(C=C3N=c4ccccc4=N3)sc2=S)cc1 | -10.5 | 4.2 | 1.2 | 10.0 | 54.7* | 6.7 | -30.9 | 1.4
CCOc1cc(/C=N/Nc2nnc(C)n2N)ccc1OC(C)=O | 1.0 | nt | -1.6 | nt | 33.5* | 4.1 | -59.0 | -0.1
O=C(C=CC(=O)OC1CCCCC1)OC1CCCCC1 | 0.4 | nt | 3.3 | nt | nt | nt | nt | nt
CC(C)c1ccc(S(=O)(=O)Nc2ccc(O)c(Sc3ncn[nH]3)c2)cc1 | 0.6 | nt | 3.2 | nt | 57.8* | 4.1 | 30.8* | -0.6
CC(Sc1nc(C(C)(C)C)cc(-c2ccccc2)c1C#N)C(=O)Nc1ccccc1 (centres undefined) | 4.1 | -2.8 | 0.5 | 0.2 | 33.1* | 0.8 | -18.1 | -0.8
CC1(C)C2([N+](=O)[O-])CN3CC1([N+](=O)[O-])CN(C2)C3c1ccc(O)c(O)c1 (centres undefined) | -1.3 | 0.9 | 0.9 | 0.9 | 77.0* | -4.8 | 84.2* | 3.7
O=C(CCc1c[nH]c2ccccc12)OCc1cccc([N+](=O)[O-])c1 | 0.9 | -2.1 | -0.9 | 3.5 | -5.3 | -0.8 | nt | nt
CC1(C(=O)NS(=O)(=O)c2ccccc2Cl)CCN1C(=O)COc1ccc(Cl)cc1 (centres undefined) | 1.4 | nt | 1.5 | nt | nt | nt | nt | nt
